Compounds with a hit are over-represented: about 2.9% of the library has one in this group of screens.
GalR3 antagonist: GalR3 antagonists in HEK293 cells, primary screen, cell-based, fluorescence readout; HEK293 GalR3-CNG cAMP membrane potential fluorescence; galR3 body fused to GalR1 C-terminus; actives 0.44% (n = 360,000); AID 651719, 2012; inhibition, % at 3 µM; Galanin receptor type 3 (Homo sapiens), O60755;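 active = inhibition above the screen-wide average plus 3 SD, cut at about 13% in these data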;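 note: forskolin and galanin both at EC90 stimulate the cells; cAMP rise reported by CNG channel membrane potential dye signal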
Target sequence (O60755 1-299 limits assumed): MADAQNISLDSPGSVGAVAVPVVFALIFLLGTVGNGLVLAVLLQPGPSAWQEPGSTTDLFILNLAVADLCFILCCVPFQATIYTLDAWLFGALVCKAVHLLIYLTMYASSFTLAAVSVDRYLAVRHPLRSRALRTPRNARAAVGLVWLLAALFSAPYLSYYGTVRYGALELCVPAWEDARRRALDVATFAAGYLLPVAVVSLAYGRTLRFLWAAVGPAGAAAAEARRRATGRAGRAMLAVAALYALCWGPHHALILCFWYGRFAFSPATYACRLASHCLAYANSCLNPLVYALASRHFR
Calb FLC: C. albicans growth inhibition with fluconazole, primary screen, CaCi-2 strain, Alamar Blue fluorescence. C. albicans CaCi-2 + fluconazole, 48 h. growth inhibition, % (no concentration beside the values). actives 0.57% (n = 300,000). AID 1979, 2009;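 active = growth inhibition above about 58% in most replicates, limit read from the data, passing the limit was not always enough; inconclusive = exactly half the replicates above a set limit; inactive = most replicates below a set limit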;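 note: all wells also contain fluconazole at 8 µg/ml as a sub-toxic cotreatment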
Efflux pump mplx: inhibitors of Candida efflux pumps in yeast, primary screen, S. cerevisiae, Nile Red, multiplex; S. cerevisiae Candida pump triplex; inhibition, % at 10 µM; actives 0.44% (n = 330,000);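 active = plate passing quality check with inhibition over a set limit, or well fluorescence over plate mean plus 4 SD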;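 note: Nile Red retained in pooled yeast measured as flow cytometry median fluorescence; higher means more Nile Red kept so more efflux inhibition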
MC4R antagonist: MC4R antagonists of cAMP signaling, primary screen, cell-based, TR-FRET, antagonist arm of biased-ligand search | MC4R-expressing cells, MTII-stimulated cAMP, LANCE TR-FRET | Melanocortin receptor 4 (Homo sapiens), P32245 | actives 0.48% (n = 360,000) | AID 540295, 2011 | inhibition, % at 6.5 µM;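 active = inhibition above its plate's cutoff, the mean of tested wells on that plate plus 3 SD, cut at about 29% in these data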
Target sequence (P32245 whole entry, looked up): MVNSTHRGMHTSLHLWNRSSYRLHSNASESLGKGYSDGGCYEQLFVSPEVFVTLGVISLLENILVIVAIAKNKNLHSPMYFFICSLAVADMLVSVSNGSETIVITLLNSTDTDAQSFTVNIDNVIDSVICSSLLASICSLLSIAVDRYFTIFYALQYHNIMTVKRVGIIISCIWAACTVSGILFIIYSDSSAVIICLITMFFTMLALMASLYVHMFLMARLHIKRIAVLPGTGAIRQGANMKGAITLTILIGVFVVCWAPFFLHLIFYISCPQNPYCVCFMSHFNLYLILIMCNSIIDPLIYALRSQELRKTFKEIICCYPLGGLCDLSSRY
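system = U2OS cells with stable human MC4R expression | also added = Melanotan II challenge after compound preincubation | dosing = one concentration, 6.5 µM nominal | incubation = compound 30 min, challenge 1 h, detection 1 h | measured by = TR-FRET with Eu-cAMP and labeled anti-cAMP, 671 nm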
H9c2 TAG inh: inhibitors of triacylglycerol accumulation, primary screen, cell-based, uHTS, fluorescence, H9c2; H9c2 cells, Nile Red lipid (TAG) fluorescence; cells loaded with 200 µM oleic acid; inhibition, % at 12.5 µM; actives 0.66% (n = 230,000);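 active = pattern-corrected inhibition of lipid staining of at least 50% with the nuclear-stain viability signal not falling by more than 50%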
MC4R ag barr: MC4R agonists recruiting beta-arrestin, primary screen, cell-based, luminescence, agonist arm of biased-ligand search | activation, % at 8.9 µM | U2OS MC4R beta-arrestin complementation; percent of melanotan II response, DMSO zero | actives 0.98% (n = 360,000) | Melanocortin receptor 4 (Homo sapiens), P32245;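 active = activation above a per-plate cutoff, the mean activation of sample wells on that plate plus 3 SD, cut at about 8% in these data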
MC4R barr ag: MC4R beta-arrestin agonists, retest, confirmation, cell-based, luminescence, U2OS; shares compounds with MC4R ag barr; U2OS MC4R beta-arrestin recruitment; scaled DMSO 0%, Melanotan II 100%; activation, % at 8.9 µM; actives 31% (n = 2,400); AID 602192, 2012;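 active = mean activation across replicates above the hit cutoff set in the earlier primary screen, cut at about 8% in these data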
MOR-DOR barr ag: agonists of MOR-DOR heterodimerization, counter-screen for MC4R biased agonist project, cell-based, luminescence | shares compounds with MC4R ag barr | U2OS PathHunter beta-arrestin, beta-gal luminescence; percent of deltorphin B response, DMSO zero | activation, % at 9.2 µM | actives 5.8% (n = 2,400) | AID 602194, 2012;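 active = mean activation across replicates exceeds the hit threshold derived in the earlier primary screen, cut at about 18% in these data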
Each line names hits and unclear results; the compound was inactive in the other large screens (follow-up assays come after a bar, where shown).

O=C(CSc1ccc(C(F)(F)F)cn1)Nc1ccccc1	none
N#C/C(=C\c1cn(Cc2cccc(F)c2)c2ccccc12)C(=O)NCc1ccco1	MC4R ag barr 31 | MC4R barr ag inactive | MOR-DOR barr ag inactive
C#CCN1[C@@H]2CCN(C2)c2cc(Br)ccc2S1(=O)=O	none (no result: Calb FLC, Efflux pump mplx)
CN1C[C@@H]2[C@@H]3C(=O)N(C)C(=O)[C@@H]3[C@](C)(C1=O)N2C(=O)c1ccccc1	none (no result: GalR3 antagonist, Calb FLC, Efflux pump mplx)
CC(C)OC(=O)C1OC1(C)c1ccccc1 (stereo not given)	none (no result: Calb FLC, Efflux pump mplx)
c1ccc(-c2csc3ncnc(NCc4ccccn4)c23)cc1	MC4R ag barr 11 | MC4R barr ag inactive | MOR-DOR barr ag inactive
Cn1cnc(S(=O)(=O)N2CCCCC2c2cc(C(=O)Nc3cccc(C#N)c3)no2)c1 (stereo not given)	none (no result: Calb FLC, Efflux pump mplx)
COCCN1C(=O)CSCC1(C)C(=O)NCc1ccccc1 (stereo not given)	none (no result: Calb FLC, Efflux pump mplx, MC4R antagonist, H9c2 TAG inh, MC4R ag barr)
COc1ccc(/C=C2\SC(=S)N(CCC(=O)Nc3cccc(O)c3)C2=O)cc1	MC4R ag barr 21 (no result: Efflux pump mplx) | MC4R barr ag inactive | MOR-DOR barr ag inactive
O=C(Nc1ccc(Cl)cc1)c1nc[nH]c1C(=O)Nc1ccccc1F	none (no result: Calb FLC, Efflux pump mplx)
Cc1nc(N)[nH]c(=O)c1CCCNc1ccc(CCC2(CCl)OCCO2)cc1	none (no result: Calb FLC, Efflux pump mplx)
COc1ccc(C2Nc3cccc(O)c3C(=O)N2Cc2ccccc2)cc1COc1ccc(NC(C)=O)cc1 (stereo not given)	none (no result: Calb FLC, Efflux pump mplx)
Cc1cc(NC(c2cccnc2)c2ccc3cccnc3c2O)no1 (stereo not given)	none
N#Cc1ccsc1NC(=O)COC(=O)c1ccc2ccccc2c1	MC4R ag barr 17 (no result: H9c2 TAG inh) | MC4R barr ag inactive | MOR-DOR barr ag inactive
COc1ccc(/C=C2\SC(=S)N(CCCC(=O)Nc3ccc(O)cc3)C2=O)cc1	MC4R ag barr 17 | MC4R barr ag 10 | MOR-DOR barr ag inactive
S=c1[nH]c(-c2ccc(Br)cc2)cn1CCc1ccccc1	MC4R ag barr 19 | MC4R barr ag inactive | MOR-DOR barr ag inactive
Cc1ccsc1-c1ccnc(-n2cccc2)n1	none (no result: H9c2 TAG inh)
Cc1ccc(C2=NN3C(C2)c2ccccc2OC32C(=O)Nc3ccccc32)cc1 (stereo not given)	MC4R ag barr 10 | MC4R barr ag 9.1 | MOR-DOR barr ag 20
CC(C)NC(=O)C1(C)CSCC(=O)N1C1CCN(Cc2ccccc2)CC1 (stereo not given)	none (no result: Calb FLC, Efflux pump mplx, MC4R antagonist, H9c2 TAG inh, MC4R ag barr)
Cc1cc(Cl)cc2sc(NC(=O)c3ccco3)nc12	MC4R ag barr 11 (no result: GalR3 antagonist) | MC4R barr ag inactive | MOR-DOR barr ag inactive
Cc1ccc(NC(=O)Cn2c(/C=C/c3ccccc3)nc3ccccc32)cc1C	MC4R ag barr 17 | MC4R barr ag inactive
COc1ccc2c(Cl)c(C(=O)N/N=C/c3ccc4c(c3)OCO4)sc2c1	MC4R ag barr 12 | MC4R barr ag inactive | MOR-DOR barr ag inactive
Cc1ccc2c(c1)c1c(n2CC(O)Cn2c(C)nc3ccccc32)CCCC1 (stereo not given)	MC4R ag barr 9.6 | MC4R barr ag inactive | MOR-DOR barr ag inactive
Cc1nc(Nc2ccc(F)cc2)nc(Nc2ccc(F)cc2)c1[N+](=O)[O-]	MC4R ag barr 13 | MC4R barr ag inactive | MOR-DOR barr ag inactive
Cn1c(=O)ccc2ccccc21	none (no result: Calb FLC, Efflux pump mplx, H9c2 TAG inh)
COc1ccccc1C(=O)NNC(=O)CCCN1C(=O)/C(=C/c2cccs2)SC1=S	MC4R ag barr 23 (no result: H9c2 TAG inh) | MC4R barr ag inactive | MOR-DOR barr ag inactive
COc1cccc(-c2[nH]nc3c2C(c2ccoc2)C(C#N)=C(N)O3)c1 (stereo not given)	none (no result: H9c2 TAG inh)
Cc1ccsc1-c1cc2nc(NCCCN(C)C)n(C)c(=O)c2s1	none (no result: Calb FLC, Efflux pump mplx)
CCCNC(=O)c1ccc(-c2nc3ccccc3s2)s1	MC4R ag barr 11 | MC4R barr ag inactive | MOR-DOR barr ag inactive
O=C(NCc1ccccc1)[C@H]1CCCN1C(=O)[C@H]1CCCN1C(=O)c1cccc2ccccc12	none (no result: Calb FLC, Efflux pump mplx, MC4R antagonist, H9c2 TAG inh, MC4R ag barr)
O=C(ON=C1CCN(c2ccc([N+](=O)[O-])cc2)CC1)c1ccccc1	none (no result: H9c2 TAG inh)
COC(=O)c1cccc(NC(=O)c2nn(C(C)C)c(=O)c3ccccc23)c1	MC4R ag barr 14 (no result: H9c2 TAG inh) | MC4R barr ag inactive | MOR-DOR barr ag inactive
CCOC(=O)c1c(C)c(C(=O)NC2CCCCCC2)c(C)n1C	none (no result: Calb FLC, Efflux pump mplx, H9c2 TAG inh)
Cc1ccc(F)c(S(=O)(=O)NC(=O)C2(C)CCN2C(=O)c2ccccc2)c1 (stereo not given)	none (no result: Calb FLC, Efflux pump mplx)
COc1ccc(/C=C2/SC(=S)N(Cc3ccccc3)C2=O)cc1O	MC4R ag barr 12 (no result: H9c2 TAG inh) | MC4R barr ag inactive | MOR-DOR barr ag inactive
CCOc1ccc(OCC)c(NC(=O)c2nnn(CC(=O)Nc3cc(C)cc(C)c3)c2N)c1	MC4R ag barr 42 (no result: H9c2 TAG inh) | MC4R barr ag 18 | MOR-DOR barr ag inactive
O=S1(=O)N=C(N2CCOCC2)c2ccccc21	none (no result: H9c2 TAG inh)
O=C(OC1CCN(c2ccc([N+](=O)[O-])cc2)CC1)c1ccccc1	MC4R ag barr 20 (no result: H9c2 TAG inh) | MC4R barr ag inactive | MOR-DOR barr ag inactive
Nc1ccc(S(=O)(=O)Nc2nccs2)cc1N=Nc1ccccc1[N+](=O)[O-]	none (no result: Calb FLC, Efflux pump mplx)
O=C(CSc1n[nH]c(-c2ccccc2)n1)N1CCOCC1	none (no result: H9c2 TAG inh)
O=C(NCc1ccc(-c2csnn2)cc1)c1cc(Cl)cc(Cl)c1	MC4R ag barr 13 | MC4R barr ag inactive | MOR-DOR barr ag inactive
C/C(=N/NC(=O)CSCc1ccc(Cl)cc1)c1cccc(NC(=O)c2ccccc2)c1	MC4R ag barr 22 (no result: H9c2 TAG inh) | MC4R barr ag inactive | MOR-DOR barr ag inactive
COc1ccc(-c2oc3ccc(-c4ccc(OC)nc4)cc3c2C#CC2(O)CCCCC2)cc1	MC4R ag barr 13 | MC4R barr ag 11 | MOR-DOR barr ag inactive

Screens as filed in PubChem.
